Source: ChEMBL document CHEMBL4118197, “The discovery and preclinical evaluation of BMS-707035, a potent HIV-1 integrase strand transfer inhibitor” (Bioorg Med Chem Lett, 2018)
In brackets after ≈: the same amount, converted by molar mass.

Experiments:
[1] = Cmax in Sprague-Dawley rat at 4.4 mg/kg, po; type: ADME, organism-based; parameters: dose 4.4 mg/kg, route oral; conditions: in vivo
Outline: (§1)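 Single IV (about 1 mg/kg) and oral (about 5 mg/kg) doses in rat, cynomolgus monkey and dog; CL, t1/2, Vss, Cmax, tmax, AUC and oral bioavailability F derived from plasma concentration-time data.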

[2] = Volume of distribution at steady state in Beagle dog at 1 mg/kg, iv; type: ADME, organism-based, Canis lupus familiaris; conditions: in vivo, read-out: Vdss
Canis familiaris = organism: Canis familiaris; assay: Toxicity in dog assessed as occurence of convulsions; type: organism-based, Canis lupus familiaris; conditions: in vivo
[3] = Half-life in cynomolgus monkey at 1 mg/kg, iv; type: ADME, organism-based, Macaca fascicularis; conditions: in vivo; outline: as §1
[4] = Ssolubility of the compound at pH 6.1; type: physicochemical; conditions: buffer
[5] = Volume of distribution at steady state in cynomolgus monkey at 1 mg/kg, iv; type: ADME, organism-based, Macaca fascicularis; conditions: in vivo, read-out: Vdss
[6] = target: Human immunodeficiency virus type 1 integrase (Human immunodeficiency virus 1, UniProt Q7ZJM1); assay: Inhibition of HIV1 integrase strand transfer activity
Human immunodeficiency virus type 1 integrase, sequence (Q7ZJM1 whole entry): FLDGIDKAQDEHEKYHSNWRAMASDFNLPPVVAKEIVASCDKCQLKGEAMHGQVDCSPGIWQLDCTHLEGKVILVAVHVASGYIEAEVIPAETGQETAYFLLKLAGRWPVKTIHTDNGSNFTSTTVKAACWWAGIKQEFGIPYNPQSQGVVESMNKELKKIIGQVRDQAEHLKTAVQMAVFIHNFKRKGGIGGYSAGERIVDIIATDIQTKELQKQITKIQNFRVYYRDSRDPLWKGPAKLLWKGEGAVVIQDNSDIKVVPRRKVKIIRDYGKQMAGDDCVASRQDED

[7] = Cmax in cynomolgus monkey at 5 mg/kg, po; type: ADME, organism-based, Macaca fascicularis; parameters: dose 5 mg/kg, route oral; conditions: in vivo; outline: as §1
Salmonella typhimurium = assay: Genotoxicity in Salmonella typhimurium TA98 at =<5000 ug/plate in absence of metabolic activators by Ames test; type: toxicity, organism-based; conditions: salmonella enterica subsp. enterica serovar typhimurium
Outline: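 Bacterial reverse mutation (Ames) test, Salmonella typhimurium TA98 and TA100, up to 5000 µg/plate, with and without metabolic activation.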

[8] = Clearance in Beagle dog at 1 mg/kg, iv; type: ADME, organism-based, Canis lupus familiaris; conditions: in vivo; outline: as §1
[9] = Tmax in Sprague-Dawley rat at 4.4 mg/kg, po; type: ADME, organism-based; conditions: in vivo
[10] = Ssolubility of the compound at pH 2.3; type: physicochemical; conditions: buffer
Homo sapiens = organism: Homo sapiens; assay: Inhibition of human p-gp assessed as decrease in [3H]-digoxin transport at 10 uM
CHO [11] = assay: Genotoxicity in CHO cells at up to 0.36 mM after 22.5 hrs in absence of metabolic activators by micronucleus assay; type: toxicity, cell-based, Cricetulus griseus; conditions: chinese hamster
Outline: (§2)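 Cytokinesis-blocked micronucleus test in cultured CHO cells: up to 1.4 mM (500 µg/mL) for 3 h with metabolic activation, or up to 0.36 mM for 22.5 h without activation.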

Cytochrome P450 1A2 = target: T1, Cytochrome P450 1A2 (Homo sapiens, UniProt P05177); assay: Inhibition of human CYP1A2; type: ADME
T1 sequence (P05177 whole entry): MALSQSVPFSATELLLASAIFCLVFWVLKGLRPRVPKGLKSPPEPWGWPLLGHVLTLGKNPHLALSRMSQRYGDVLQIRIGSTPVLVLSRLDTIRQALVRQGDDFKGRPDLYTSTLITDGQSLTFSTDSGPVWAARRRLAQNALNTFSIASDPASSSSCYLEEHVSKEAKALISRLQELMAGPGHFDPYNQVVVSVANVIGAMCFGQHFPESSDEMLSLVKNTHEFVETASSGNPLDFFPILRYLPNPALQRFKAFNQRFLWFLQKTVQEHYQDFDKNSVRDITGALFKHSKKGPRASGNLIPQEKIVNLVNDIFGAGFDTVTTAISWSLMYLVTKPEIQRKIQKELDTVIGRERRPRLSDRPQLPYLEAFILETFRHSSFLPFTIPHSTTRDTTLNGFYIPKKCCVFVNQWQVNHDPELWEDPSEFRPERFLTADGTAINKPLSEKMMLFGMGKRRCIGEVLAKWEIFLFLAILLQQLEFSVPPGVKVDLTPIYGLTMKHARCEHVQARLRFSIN

[12] = Lipophilicity, log D of the compound at pH 6.5; type: physicochemical; conditions: buffer
Outline: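 LogD determined experimentally at pH 6.5.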

[13] = Volume of distribution at steady state in Sprague-Dawley rat at 0.87 mg/kg, iv; type: ADME, organism-based; conditions: in vivo, read-out: Vdss
Cytochrome P450 2D6 = Cytochrome P450 2D6 (Homo sapiens, UniProt P10635); assay: Inhibition of human CYP2D6; type: ADME
Cytochrome P450 2D6, sequence (P10635 whole entry): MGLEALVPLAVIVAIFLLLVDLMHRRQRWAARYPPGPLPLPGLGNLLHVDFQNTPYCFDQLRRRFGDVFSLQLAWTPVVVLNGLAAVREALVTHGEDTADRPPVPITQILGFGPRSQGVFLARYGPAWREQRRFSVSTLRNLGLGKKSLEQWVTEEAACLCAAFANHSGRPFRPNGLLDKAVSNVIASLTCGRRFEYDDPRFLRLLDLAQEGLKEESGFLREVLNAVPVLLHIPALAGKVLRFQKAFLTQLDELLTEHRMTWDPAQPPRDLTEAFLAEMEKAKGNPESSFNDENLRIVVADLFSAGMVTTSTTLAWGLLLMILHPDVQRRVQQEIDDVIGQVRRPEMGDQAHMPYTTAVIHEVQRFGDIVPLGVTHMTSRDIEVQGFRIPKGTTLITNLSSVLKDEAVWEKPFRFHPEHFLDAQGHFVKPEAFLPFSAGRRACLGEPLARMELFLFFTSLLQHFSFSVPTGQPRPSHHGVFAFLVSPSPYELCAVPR

[14] = Clearance in Sprague-Dawley rat at 1 mg/kg, iv after 4 hrs; type: ADME, organism-based; conditions: in vivo
Outline: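 Male Sprague-Dawley rats given 1 mpk IV in PEG400/ethanol (90:10); blood sampled at 5 and 30 min and 1, 2 and 4 h post-dose; clearance from plasma profile.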

[15] = Permeability across apical to basolateral side in human Caco2 cells at 3 uM; type: ADME, cell-based; conditions: Caco-2, read-out: permeability
Outline: (§3)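 Caco-2 monolayer permeability at 3 µM, apical-to-basolateral and basolateral-to-apical, reported in nm/sec.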

[16] = Drug metabolism in rat liver microsomes assessed as CYP-mediated metabolism by measuring compound half life; type: ADME
Outline: (§4)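 Microsomal stability with NADPH (CYP-dependent) in rat, cynomolgus, dog and human microsomes; half-life in min.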

[17] = Drug metabolism in human microsomes assessed as CYP-mediated metabolism by measuring compound half life; type: ADME; outline: as §4
[18] = Solubility of the compound at pH 8.5; type: physicochemical; conditions: buffer
[19] = Protein binding in human plasma; type: ADME, cell-free; conditions: read-out: PPB (converted)
[20] = Cmax in dog in 12 month toxicology study; type: ADME, organism-based, Canis lupus familiaris; conditions: in vivo
[21] = AUC in cynomolgus monkey at 5 mg/kg, po; type: ADME, organism-based, Macaca fascicularis; conditions: in vivo; outline: as §1
[22] = Oral bioavailability in Beagle dog at 5.2 mg/kg; type: ADME, organism-based, Canis lupus familiaris; conditions: in vivo; outline: as §1
CHO [23] = assay: Genotoxicity in CHO cells at 1.4 mM after 3 hrs in presence of metabolic activators by micronucleus assay; type: toxicity, cell-based, Cricetulus griseus; conditions: chinese hamster, 1400 µM; outline: as §2
HepG2 = assay: Cytotoxicity against human HepG2 cells; type: cell-based
[24] = Permeability across basolateral to apical side in human Caco2 cells at 3 uM; type: ADME, cell-based; conditions: Caco-2, read-out: permeability; outline: as §3

With `CC1(C)OCCn2c1nc(C(=O)NCc1ccc(F)cc1)c(O)c2=O` the Cmax [1] was 4.51 µM, the Vd [2] was 0.45 L/kg and the Activity (Canis familiaris) was “Toxic”. The half-life [3] was 6.5 h, the solubility [4] was 21 µg/mL (≈ 60.5 µM) and the Vd [5] was 0.87 L/kg. The IC50 [6] was 0.003 µM, the Cmax [7] was 6.12 µM and the Activity (Salmonella typhimurium) was “Non-Toxic”. The clearance [8] was 2 mL/min/kg, the Tmax [9] was 0.25 h and the solubility [10] was 9 µg/mL (≈ 25.9 µM). For the same compound, the inhibition (Homo sapiens) was 5%, the Activity (CHO [11]) was “Non-Toxic” and the IC50 (Cytochrome P450 1A2) was over 40 µM. For the same compound, the logD [12] was 2.02, the Vd [13] was 0.86 L/kg and the IC50 (Cytochrome P450 2D6) was over 40 µM. For the same compound, the clearance [14] was 9.6 mL/min/kg, the Papp A→B at 3 µM [15] was 33.4 ×10⁻⁶ cm/s and the half-life [16] was over 2 h. The half-life [17] was 1.83 h, the solubility [18] was 234 µg/mL (≈ 674 µM) and the fraction unbound [19] was 0.024. It also gave a Cmax at 12 month [20] of at least 67 µg/mL, an AUC [21] of 19.2 µM·h and a bioavailability [22] of 129%. For the same compound, the Activity (CHO [23]) was “Non-Toxic”, the IC50 (HepG2) was at least 45 µM and the Papp B→A at 3 µM [24] was 24 ×10⁻⁶ cm/s.
